The text below walks through data of ChEMBL document CHEMBL4152287, “Synthesis and characterization of novel classes of PDE10A inhibitors - 1H-1,3-benzodiazoles and imidazo[1,2-a]pyrimidines” (Eur J Med Chem, 2018).

A short description of series [1]: Intrinsic clearance in rat liver microsomes in presence of NADP/G6P/G6P dehydrogenase/MgCl2 by LC/MS analysis. The series is classed as ADME, microsome. The conditions noted are these: read-out: CLH. In outline:
(§1)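 Phase-1 liver microsomal stability assay for the named species, with intrinsic clearance reported in µl x min^-1 x mg^-1.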

Series [2] has as its target High affinity cGMP-specific 3',5'-cyclic phosphodiesterase 9A (Homo sapiens, UniProt O76083). Put plainly: Inhibition of Ca2+/calmodulin-induced recombinant human full length N-terminal GST-tagged PDE9A2 expressed in baculovirus infected Sf9 cells using cGMP as substrate pretreated for 10 mins followed by substrate addition and measured after 60 mins by kinase-Glo luminescence assay. Put shortly: (§2)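 Selectivity screen run as a PDE-Glo enzymatic-activity luminescence assay, with IC50 values determined against each counter-screen PDE isoform.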
On the technique in general: In Kinase-Glo more light means more ATP remaining.

Series [3] deals with Dual specificity calcium/calmodulin-dependent 3',5'-cyclic nucleotide phosphodiesterase 1C (Homo sapiens, UniProt Q14123). Put plainly: Inhibition of Ca2+/calmodulin-induced full-length recombinant human N-terminal GST-tagged PDE1C expressed in baculovirus infected Sf9 insect cells using cAMP as substrate pretreated for 10 mins followed by substrate addition and measured after 30 mins by kinase-Glo luminescence assay. In outline:
as §2

Series [4] concerns the target cAMP and cAMP-inhibited cGMP 3',5'-cyclic phosphodiesterase 10A (Homo sapiens, UniProt Q9Y233). Kind of series: Inhibition of Ca2+/calmodulin-induced recombinant human full length N-terminal GST-tagged PDE10A1 expressed in baculovirus infected Sf9 cells using cAMP as substrate pretreated for 10 mins followed by substrate addition and measured after 40 mins by kinase-Glo luminescence assay. To be noted: for pIC50: read-out: IC50.

Series [5] can be described thus: Intrinsic clearance in human liver microsomes in presence of NADP/G6P/G6P dehydrogenase/MgCl2 by LC/MS analysis. Type of series: ADME, microsome. The conditions noted are these: read-out: CLH. Put shortly:
as §1
In general terms: Liver microsomes are vesicles of endoplasmic reticulum, rich in cytochrome P450 enzymes.

In general, pIC50 refers to −log10 of the IC50, conventionally taken in molar units.

Structures are written as SMILES. pIC50: −log10 of the molar value.

Chain of Dual specificity calcium/calmodulin-dependent 3',5'-cyclic nucleotide phosphodiesterase 1C (Q14123 whole entry): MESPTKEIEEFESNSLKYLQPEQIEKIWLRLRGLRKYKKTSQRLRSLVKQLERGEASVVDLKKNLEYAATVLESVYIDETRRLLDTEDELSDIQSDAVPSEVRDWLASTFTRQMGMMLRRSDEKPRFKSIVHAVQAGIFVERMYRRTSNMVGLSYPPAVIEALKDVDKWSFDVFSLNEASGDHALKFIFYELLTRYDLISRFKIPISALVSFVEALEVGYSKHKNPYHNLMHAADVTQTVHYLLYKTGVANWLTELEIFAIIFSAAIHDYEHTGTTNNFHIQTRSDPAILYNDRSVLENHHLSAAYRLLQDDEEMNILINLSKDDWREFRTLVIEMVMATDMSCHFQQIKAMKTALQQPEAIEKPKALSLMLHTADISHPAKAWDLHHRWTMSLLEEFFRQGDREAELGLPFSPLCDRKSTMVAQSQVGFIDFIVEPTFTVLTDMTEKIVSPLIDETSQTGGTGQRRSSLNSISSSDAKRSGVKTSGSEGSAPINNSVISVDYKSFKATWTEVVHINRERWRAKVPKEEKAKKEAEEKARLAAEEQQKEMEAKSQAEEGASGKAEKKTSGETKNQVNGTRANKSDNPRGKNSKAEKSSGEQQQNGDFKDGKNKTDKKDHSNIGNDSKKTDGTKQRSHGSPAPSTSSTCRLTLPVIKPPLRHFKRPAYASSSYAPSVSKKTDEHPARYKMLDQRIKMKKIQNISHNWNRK
Chain of High affinity cGMP-specific 3',5'-cyclic phosphodiesterase 9A (O76083 whole entry, canonical isoform): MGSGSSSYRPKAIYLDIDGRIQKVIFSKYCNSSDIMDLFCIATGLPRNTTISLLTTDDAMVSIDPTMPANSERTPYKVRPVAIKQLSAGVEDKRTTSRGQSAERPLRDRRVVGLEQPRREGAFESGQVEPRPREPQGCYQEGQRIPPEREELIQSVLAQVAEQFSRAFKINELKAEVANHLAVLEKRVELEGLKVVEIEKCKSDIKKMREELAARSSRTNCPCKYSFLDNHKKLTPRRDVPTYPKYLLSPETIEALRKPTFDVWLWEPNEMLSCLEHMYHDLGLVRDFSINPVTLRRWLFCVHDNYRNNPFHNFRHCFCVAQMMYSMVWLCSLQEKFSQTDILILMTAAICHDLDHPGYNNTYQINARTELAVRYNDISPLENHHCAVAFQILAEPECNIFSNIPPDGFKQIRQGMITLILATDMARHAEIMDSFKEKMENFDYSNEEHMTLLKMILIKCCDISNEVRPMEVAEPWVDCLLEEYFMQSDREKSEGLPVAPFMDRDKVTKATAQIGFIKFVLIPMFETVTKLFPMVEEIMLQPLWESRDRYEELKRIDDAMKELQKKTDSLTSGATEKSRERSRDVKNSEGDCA
Chain of cAMP and cAMP-inhibited cGMP 3',5'-cyclic phosphodiesterase 10A (Q9Y233 whole entry): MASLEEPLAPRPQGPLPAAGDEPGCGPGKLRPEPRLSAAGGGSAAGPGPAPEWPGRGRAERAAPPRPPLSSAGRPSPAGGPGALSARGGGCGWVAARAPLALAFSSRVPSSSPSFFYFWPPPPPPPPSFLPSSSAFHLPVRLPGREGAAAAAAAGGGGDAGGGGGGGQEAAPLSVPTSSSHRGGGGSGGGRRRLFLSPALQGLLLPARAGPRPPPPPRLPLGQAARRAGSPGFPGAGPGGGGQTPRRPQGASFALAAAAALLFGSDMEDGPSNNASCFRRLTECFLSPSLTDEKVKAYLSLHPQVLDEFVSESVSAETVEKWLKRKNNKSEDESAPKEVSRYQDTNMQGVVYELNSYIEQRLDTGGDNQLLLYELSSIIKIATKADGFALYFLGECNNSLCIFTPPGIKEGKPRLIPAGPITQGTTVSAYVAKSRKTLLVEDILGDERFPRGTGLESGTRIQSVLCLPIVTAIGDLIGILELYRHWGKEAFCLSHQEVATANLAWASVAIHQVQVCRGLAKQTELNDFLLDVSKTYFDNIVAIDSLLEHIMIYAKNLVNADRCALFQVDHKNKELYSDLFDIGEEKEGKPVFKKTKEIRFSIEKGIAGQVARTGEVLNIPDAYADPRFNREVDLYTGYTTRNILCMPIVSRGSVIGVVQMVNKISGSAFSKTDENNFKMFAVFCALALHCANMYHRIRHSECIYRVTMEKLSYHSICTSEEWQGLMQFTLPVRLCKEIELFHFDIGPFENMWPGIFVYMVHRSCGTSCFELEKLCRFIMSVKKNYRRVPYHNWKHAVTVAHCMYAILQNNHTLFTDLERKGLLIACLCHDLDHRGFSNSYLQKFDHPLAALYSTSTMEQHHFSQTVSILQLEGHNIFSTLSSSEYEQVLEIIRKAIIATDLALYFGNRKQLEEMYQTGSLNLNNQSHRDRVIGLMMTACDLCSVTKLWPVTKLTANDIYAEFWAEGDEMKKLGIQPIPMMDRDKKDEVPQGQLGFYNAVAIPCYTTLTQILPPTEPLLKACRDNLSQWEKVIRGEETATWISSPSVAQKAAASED

On to `Cc1ncc(C)n2nc(-c3ccc4[nH]c(-c5ccccn5)nc4c3)nc12`, for which, in series [1], the microsomal CLint was found to be 11.1 µL/min/mg. Also, the pIC50 in series [2] and in series [3] was less than 5.00 each time.
As for `Cc1ncc(C)n2nc(-c3ccc4nc(-c5cccs5)[nH]c4c3)nc12`, the pIC50 was 7.55 in series [4], less than 5.00 in series [2] and less than 5.00 in series [3].
Turning to `Cc1ncc(C)n2nc(-c3ccc4nc(Cc5ccccc5)[nH]c4c3)nc12`, the pIC50 in series [4] is less than 6.00.
Regarding `Cc1ncc(C)n2nc(-c3ccc4nc(-c5cccnc5)[nH]c4c3)nc12`, the pIC50 in series [4] is 6.78; in series [2], less than 5.00; in series [3], less than 5.00.
Take `Cc1ncc(C)n2nc(-c3ccc4nc(-c5ccccc5C(F)(F)F)[nH]c4c3)nc12`: the pIC50 in series [4] was less than 6.00.
Same read-out and setting: the figure for `Cc1ncc(C)n2nc(-c3ccc4nc(-c5cnccn5)[nH]c4c3)nc12` is less than 6.00.
In the case of `Cc1ncc(C)n2nc(-c3ccn4cc(-c5ccccc5Br)nc4n3)nc12`, the negative-log IC50 (pIC50) is 6.84 in series [4], less than 5.00 in series [2] and less than 5.00 in series [3]. In addition, in series [1], the microsomal CLint is 1.8 µL/min/mg.
As to `COc1ccnc(-c2nc3ccc(-c4nc5c(C)ncc(C)n5n4)cc3[nH]2)c1`, the pIC50 in series [4] is less than 6.55.
Turning to `Cc1ncc(C)n2nc(-c3ccc4nc(-c5ccco5)[nH]c4c3)nc12`, the pIC50 in series [4] is 7.17; in series [2] it was less than 5.00; in series [3] it was less than 5.00. Moreover, the microsomal CLint in series [1] worked out at 26.3 µL/min/mg.
Consider `Cc1ncc(C)n2nc(-c3ccc4[nH]c(-c5cocn5)nc4c3)nc12`, for which the pIC50 in series [4] was less than 6.52.
In the case of `Cc1ncc(C)n2nc(-c3ccn4cc(-c5ccc(F)cc5Cl)nc4n3)nc12`, the pIC50 in series [4] is less than 6.00. The microsomal CLint in series [1] was found to be 11.5 µL/min/mg.
Turning to `Cc1ncc(C)n2nc(-c3ccc4nc(-c5ccccc5OC(F)(F)F)[nH]c4c3)nc12`, the pIC50 in series [4] was 6.55.
For `Cc1ncc(C)n2nc(-c3ccc4nc(-c5nccs5)[nH]c4c3)nc12`, the pIC50 in series [2] and in series [3] was less than 5.00 each time.
Consider `Cc1ncc(C)n2nc(-c3ccc4nc(-c5ccccc5C#N)[nH]c4c3)nc12`, for which the pIC50 in series [4] was 6.42.
For `COc1ccccc1-c1cn2ccc(-c3nc4c(C)ncc(C)n4n3)nc2n1`, the negative-log IC50 (pIC50) in series [4] is 7.28; in series [2], less than 5.00; in series [3], less than 5.00. Besides, the microsomal CLint in series [1] was 9.1 µL/min/mg.
Take `Cc1cc(C)n2nc(-c3ccn4cc(-c5ccccc5)nc4n3)nc2n1`: the pIC50 in series [2] and in series [3] was less than 5.00 each time.
Consider `Cc1cc(C)n2nc(-c3ccn4cc(-c5nccs5)nc4n3)nc2n1`, for which, in series [4], the pIC50 is 6.34.
With `Cc1cc(C)n2nc(-c3ccc4nc(-c5ccccc5)[nH]c4c3)nc2n1`, the pIC50 in series [2] and in series [3] was less than 5.00 each time.
`Cc1cc(C)n2nc(-c3ccc4cc(-c5ccccc5)nn4c3)nc2n1`: the pIC50 in series [4] was 6.11.
`Cc1csc(-c2nc3ccc(-c4nc5c(C)ncc(C)n5n4)cc3[nH]2)n1`: the figures for the pIC50 in series [4], in series [2] and in series [3] were 6.93, less than 5.00 and less than 5.00, respectively.
As for `Cc1ncc(C)n2nc(-c3ccc4nc(-c5ccc(F)cc5)[nH]c4c3)nc12`, the pIC50 in series [2] and in series [3] was less than 5.00 in each case.
Regarding `Cc1ncc(C)n2nc(-c3ccc4[nH]c(-c5ccccc5F)nc4c3)nc12`, the pIC50 in series [2] and in series [3] was less than 5.00 each time.
With `COc1ccc(OC)c(-c2cn3ccc(-c4nc5c(C)ncc(C)n5n4)nc3n2)c1`, in series [4], the negative-log IC50 (pIC50) is less than 6.55.
Regarding `Cc1ncc(C)n2nc(-c3ccc4nc(-c5cnc6ccccc6n5)[nH]c4c3)nc12`, the pIC50 in series [4] was less than 6.00.
Regarding `COc1ccccc1-c1nc2ccc(-c3nc4c(C)ncc(C)n4n3)cc2[nH]1`, the pIC50 in series [2] and in series [3] was less than 5.00 in each case.
As to `Cc1cc(C)n2nc(-c3ccn4cc(-c5ccccn5)nc4n3)nc2n1`, in series [4], the negative-log IC50 (pIC50) is 6.55.
On to `Cc1nc(-c2ccc3nc(-c4ccccc4)[nH]c3c2)nc2ccccc12`, for which the pIC50 in series [4] was 6.50. Moreover, the microsomal CLint in series [1] was greater than 450 µL/min/mg.
Turning to `Cc1ncc(C)n2nc(-c3ccn4cc(-c5ccc(F)cc5)nc4n3)nc12`, the pIC50 is 7.12 in series [4], less than 5.00 in series [2] and less than 5.00 in series [3]. The microsomal CLint in series [1] amounted to 3.1 µL/min/mg.
As for `Cc1cnc(-c2nc3ccc(-c4nc5c(C)ncc(C)n5n4)cc3[nH]2)s1`, the negative-log IC50 (pIC50) was 6.70 in series [4], less than 5.00 in series [2] and less than 5.00 in series [3].
Take `Cc1ncc(C)n2nc(-c3ccc4[nH]c(-c5ccccc5)nc4c3)nc12`: the values for the microsomal CLint in series [1] and in series [5] were 27.4 µL/min/mg and 34.4 µL/min/mg, respectively. The pIC50 in series [2] and in series [3] was less than 5.00 each time.
Take `Cc1ncc(C)n2nc(-c3ccn4nc(-c5ccccc5)nc4c3)nc12`: the pIC50 in series [4] was 6.57.
The same measure, in the same setting: the figure for `Cc1ncc(C)n2nc(-c3ccc4nc(-c5nccn5C)[nH]c4c3)nc12` is 6.55.
For `Cc1ncc(C)n2nc(-c3ccn4cc(-c5ccccn5)nc4n3)nc12`, the pIC50 in series [4] was 6.94; in series [2], less than 5.00; in series [3], less than 5.00.
With `Cc1ncc(C)n2nc(-c3ccc4nc(-c5ncccc5F)[nH]c4c3)nc12`, the figures for the negative logarithm of the IC50 (pIC50) in series [4], in series [2] and in series [3] were 7.16, less than 5.00 and less than 5.00, respectively. The microsomal CLint in series [1] amounted to 1.8 µL/min/mg.
On to `Cc1ncc(C)n2nc(-c3ccn4cc(-c5cccc(Cl)c5)nc4n3)nc12`, for which the pIC50 was 6.97 in series [4], less than 5.00 in series [2] and less than 5.00 in series [3]. The microsomal CLint in series [1] turned out to be 18.9 µL/min/mg.
With `Cc1ncc(C)n2nc(-c3ccc4nc(-c5cncs5)[nH]c4c3)nc12`, the figures for the negative logarithm of the IC50 (pIC50) in series [4], in series [2] and in series [3] were 6.87, less than 5.00 and less than 5.00, respectively.
`Cc1nc(-c2ccn3nc(-c4ccccc4)nc3c2)nc2ccccc12`: the pIC50 in series [4] is 6.05.
The same measure, in the same setting: the figure for `Cc1nc(-c2ccn3cc(-c4ccccc4)nc3n2)nc2ccccc12` is 6.79.
For `Cc1ncc(C)n2nc(-c3ccc4nc(-c5cccc(Br)c5)[nH]c4c3)nc12`, the pIC50 is 6.84 in series [4], less than 5.00 in series [2] and less than 5.00 in series [3].
Take `Cc1cc(C)n2nc(-c3ccn4nc(-c5ncccn5)nc4c3)nc2n1`: in series [4], the pIC50 was less than 5.30.
As for `Cc1cc(C)n2nc(-c3ccc4nc(-c5ccccc5)n(C)c4c3)nc2n1`, the IC50 result in series [4] (sf9) is on record as “Not Active”.
Consider `Cc1ccccc1-c1nc2ccc(-c3nc4c(C)ncc(C)n4n3)cc2[nH]1`, for which, in series [4], the pIC50 is 6.62.
Turning to `Cc1ncc(C)n2nc(-c3ccn4cc(-c5nccs5)nc4n3)nc12`, the pIC50 in series [4] was 6.87; in series [2], less than 5.00; in series [3], less than 5.00.
Consider `Cc1cc(C)n2nc(-c3ccn4nc(-c5ccccc5)nc4c3)nc2n1`, for which the pIC50 in series [4] was 6.42.
With `Cc1ncc(C)n2nc(-c3ccc4nc(-c5cscn5)[nH]c4c3)nc12`, the pIC50 in series [4] was 6.57.
Take `Cc1ncc(C)n2nc(-c3ccn4cc(-c5ccc(Br)cc5)nc4n3)nc12`: the negative-log IC50 (pIC50) in series [4] was less than 6.00. Further, the microsomal CLint in series [1] was found to be 15 µL/min/mg.
Turning to `Cc1ncc(C)n2nc(-c3ccc4nc(-c5ccc(Cl)s5)[nH]c4c3)nc12`, the results for the pIC50 in series [4], in series [2] and in series [3] were 6.79, less than 5.00 and less than 5.00, respectively.
Turning to `Cc1ncc(C)n2nc(-c3ccc4cc(-c5ccccc5)nn4c3)nc12`, the pIC50 in series [4] is 6.24.
